Reference: ChEMBL document CHEMBL1153729, “Structurally diverse limonoids from the fruits of Swietenia mahagoni” (2009)
The source made the active and inactive calls.

How the values were obtained:
Saccharomyces = experiment: Antifungal activity against Saccharomyces sake ATCC 26421 after 48 hrs; format: functional, organism-based
How it was run: (§1)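 Fungi grown in Sabouraud dextrose broth with compounds for 48 h at 37 °C. Blank cultures received a limited amount of DMSO. Amphotericin B, dissolved in DMSO, served as the positive control.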

Shigella flexneri = experiment: Antibacterial activity against Shigella flexneri ATCC 12022 after 18 hrs; format: functional, organism-based
How it was run: (§2)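 Bacterial cells suspended in Mueller-Hinton broth at a final density of […]. Incubated aerobically with compounds in DMSO at 37 °C for 18 h, alongside DMSO-only blank cultures and an ofloxacin positive control. MIC taken as the lowest concentration giving complete inhibition of visible growth.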

Trichophyton rubrum = experiment: Antifungal activity against Trichophyton rubrum ATCC 10218 after 48 hrs; format: functional, organism-based; how it was run: as §1
Candida albicans = experiment: Antifungal activity against Candida albicans ATCC 1600 after 48 hrs; format: functional, organism-based; how it was run: as §1
[1] = tested on: Staphylococcus epidermidis; experiment: Antibacterial activity against Staphylococcus epidermidis ATCC 12228 after 18 hrs; format: functional, organism-based; how it was run: as §2
Nannizzia gypsea = experiment: Antifungal activity against Microsporum gypseum ATCC 14683 after 48 hrs; format: functional, organism-based; how it was run: as §1
Escherichia coli = experiment: Antibacterial activity against Escherichia coli ATCC 25922 after 18 hrs; format: functional, organism-based; how it was run: as §2
Kocuria rhizophila = experiment: Antibacterial activity against Micrococcus luteus ATCC 9341 after 18 hrs; format: functional; conditions: DC2201; how it was run: as §2
Pseudomonas aeruginosa = experiment: Antibacterial activity against Pseudomonas aeruginosa ATCC 14502 after 18 hrs; format: functional, organism-based; how it was run: as §2
Bacillus subtilis = experiment: Antibacterial activity against Bacillus subtilis ATCC 6633 after 18 hrs; format: functional, organism-based; how it was run: as §2
Staphylococcus aureus = experiment: Antibacterial activity against Staphylococcus aureus ATCC 25923 after 18 hrs; format: functional, organism-based; how it was run: as §2

Measured: Activity

CC(=O)O[C@H]1C[C@@H](O)C(C)(C)[C@@H]2C[C@@H](OC(C)=O)[C@]3(C)[C@H](CC[C@@]4(C)[C@H](c5ccoc5)OC(=O)[C@H]5O[C@@]534)[C@@]12C
inactive: all assays above

COC(=O)C[C@H]1C(C)(C)[C@H](OC(C)=O)[C@]2(O)C=C3C4=CC(=O)O[C@@H](c5ccoc5)[C@]4(C)CC[C@@H]3[C@@]1(C)C2=O
inactive: all assays above

C=C1[C@@H]2CC[C@@]3(C)[C@H](c4ccoc4)OC(=O)C[C@]13O[C@H]1CC(=O)C(C)(C)[C@H](C(O)C(=O)OC)[C@]12C (some centres not stated)
inactive: all assays above

COC(=O)C[C@H]1C(C)(C)[C@H](OC(C)=O)[C@]2(O)CC3=C4[C@@H](O)C(=O)O[C@@H](c5ccoc5)[C@]4(C)CC[C@@H]3[C@@]1(C)C2=O
inactive: all assays above

CC1(C)[C@H](O)C[C@H](O)[C@]2(C)[C@H]3CC[C@@]4(C)[C@H](c5ccoc5)OC(=O)[C@H]5O[C@]54[C@]3(C)[C@H](O)C[C@@H]12
inactive: all assays above

CC(=O)O[C@@H]1C[C@H](O)[C@]2(C)[C@H]3CC[C@@]4(C)[C@H](c5ccoc5)OC(=O)[C@H]5O[C@]54[C@]3(C)[C@H](OC(C)=O)C[C@H]2C1(C)C
inactive: all assays above

CC(=O)O[C@H]1C[C@@H](OC(C)=O)C(C)(C)[C@@H]2C[C@@H](O)[C@]3(C)[C@H](CC[C@@]4(C)[C@H](c5ccoc5)OC(=O)[C@H]5O[C@@]534)[C@@]12C
inactive: all assays above

COC(=O)C[C@H]1C(C)(C)[C@H](OC(=O)C(C)C)[C@@H]2C=C3[C@H]([C@H](OC(C)=O)C[C@]4(C)[C@H]3CC(=O)O[C@H]4c3ccoc3)[C@@]1(C)C2=O
inactive: all assays above

COC(=O)C[C@H]1C(C)(C)[C@H](O)[C@@H]2C=C3[C@H]([C@H](OC(C)=O)C[C@]4(C)[C@H]3CC(=O)O[C@H]4c3ccoc3)[C@@]1(C)C2=O
inactive: all assays above

CC(=O)O[C@H]1C[C@@H](O)C(C)(C)[C@@H]2C[C@@H](O)[C@]3(C)[C@H](CC[C@@]4(C)[C@H](c5ccoc5)OC(=O)[C@H]5O[C@@]534)[C@@]12C
inactive: all assays above

COC(=O)C[C@H]1C(C)(C)C(=O)[C@@H]2CC3C4=CC(=O)O[C@@H](c5ccoc5)[C@]4(C)CC[C@@H]3[C@@]1(C)C2=O (some centres not stated)
inactive: all assays above

CC1(C)C(=O)C=C[C@]2(C)[C@H]3CC[C@@]4(C)[C@H](c5ccoc5)OC(=O)[C@H]5O[C@]54[C@]3(C)C(=O)C[C@@H]12
inactive: all assays above
